{"source": "ChEMBL document CHEMBL3351274", "about": "“Sensitization of tumor necrosis factor-related apoptosis-inducing ligand (TRAIL)-resistant primary prostate cancer cells by isoegomaketone from Perilla frutescens” (J Nat Prod, 2014)", "key": {"[1]": {"assay": "Induction of apoptosis in human RC-58T/h/SA#4 cells assessed as AIF level in cytosol at 20 uM after 24 hrs by immunoblotting analysis relative to untreated control", "assay_type": "functional", "summary_of_the_method": "(§1)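 Cells grown in DMEM/10% FBS at 37 °C, 5% CO2, then treated 24 h with compound (20 μM) with or without TRAIL (100 ng/mL). Whole lysates were used for Bax and Bcl-2. Cytosolic and mitochondrial fractions were prepared with a mitochondria isolation kit for AIF and cytochrome c. Blotting used 10 μg protein/lane, 12% SDS-PAGE, nitrocellulose, overnight primary antibody at 4 °C and ECL detection.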"}, "[2]": {"assay": "Induction of apoptosis in human RC-58T/h/SA#4 cells assessed as cytochrome C level in cytosol at 20 uM after 24 hrs by immunoblotting analysis relative to untreated control", "assay_type": "functional", "summary_of_the_method": "as §1"}, "[3]": {"assay": "Induction of apoptosis in human RC-58T/h/SA#4 cells assessed as DR5 expression at 5 uM after 24 hrs by immunoblotting analysis relative to untreated control", "assay_type": "functional"}, "[4]": {"assay": "Induction of apoptosis in human RC-58T/h/SA#4 cells assessed as DR5 expression at 40 uM after 24 hrs by immunoblotting analysis relative to untreated control", "assay_type": "functional"}, "[5]": {"assay": "Induction of apoptosis in human RC-58T/h/SA#4 cells assessed as DR4 expression at 20 uM after 3 hrs by immunoblotting analysis relative to untreated control", "assay_type": "functional"}, "[6]": {"assay": "Induction of apoptosis in human RC-58T/h/SA#4 cells assessed as DR4 expression at 20 uM after 18 hrs by immunoblotting analysis relative to untreated control", "assay_type": "functional"}, "[7]": {"assay": "Induction of apoptosis in human RC-58T/h/SA#4 cells assessed as DR4 expression at 20 uM after 24 hrs by immunoblotting analysis relative to untreated control", "assay_type": "functional"}, "[8]": {"assay": "Induction of apoptosis in human RC-58T/h/SA#4 cells assessed as DR5 expression at 20 uM after 12 hrs by immunoblotting analysis relative to untreated control", "assay_type": "functional"}, "[9]": {"assay": "Sensitization of TRAIL-induced apoptosis in human RC-58T/h/SA#4 cells assessed as accumulation at Sub-G1 phase at 20 uM after 24 hrs by annexin-V/propidium iodide staining-based flow cytometry in presence of Dr5 Fc chimera (reference value: 4.8%)", "assay_type": "functional"}, "[10]": {"assay": "Sensitization of TRAIL-induced apoptosis in human RC-58T/h/SA#4 cells assessed as procaspase-8 activation at 20 uM after 24 hrs by immunoblotting analysis in presence of Dr5 Fc chimera relative to untreated control", "assay_type": "functional", "summary_of_the_method": "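Cells pretreated 2 h with 100 ng/mL DR5 Fc chimera, then given 20 μM compound and/or 100 ng/mL TRAIL for 24 h. Total lysates immunoblotted (12% SDS-PAGE, nitrocellulose) for caspase-3, -8, -9 and PARP cleavage, with HRP secondary and ECL detection.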"}, "Homo sapiens [11]": {"species_on_record": "Homo sapiens", "assay": "Induction of apoptosis in human RC-58T/h/SA#4 cells assessed as CHOP expression after 3 to 24 hrs by immunoblotting analysis relative to untreated control", "assay_type": "functional, cell-based", "summary_of_the_method": "(§2)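 RC-58T/h/SA#4 cells seeded at 5 × 10^4 cells/mL and cultured 24 h, then given compound across a concentration series or at fixed dose over a time course. Lysates were quantified by BCA. 10 μg protein/lane run on 12% SDS-PAGE and transferred to nitrocellulose. Blots probed for p53, CHOP and β-actin with HRP secondary and ECL.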"}, "[12]": {"assay": "Induction of apoptosis in human RC-58T/h/SA#4 cells assessed as CHOP expression at 2.5 uM after 24 hrs by immunoblotting analysis relative to untreated control", "assay_type": "functional", "summary_of_the_method": "as §2"}, "[13]": {"assay": "Induction of apoptosis in human RC-58T/h/SA#4 cells assessed as CHOP expression at 5 uM after 24 hrs by immunoblotting analysis relative to untreated control", "assay_type": "functional", "summary_of_the_method": "as §2"}, "[14]": {"assay": "Induction of apoptosis in human RC-58T/h/SA#4 cells assessed as CHOP expression at 20 uM after 3 hrs by immunoblotting analysis relative to untreated control", "assay_type": "functional", "summary_of_the_method": "as §2"}, "[15]": {"assay": "Induction of ROS generation in human RC-58T/h/SA#4 cells at 10 uM after 30 mins by flow cytometry (reference value: 1.9%)", "assay_type": "functional"}, "[16]": {"assay": "Sensitization of TRAIL-induced cytotoxicity against human RWPE1 cells assessed as cell viability at 20 uM after 24 hrs by SRB assay", "assay_type": "cell-based", "details": "rwpe-1, 24 h", "summary_of_the_method": "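Cells seeded at 5 × 10^4 cells/mL, grown in DMEM with 10% FBS, and given the compound with or without 100 ng/mL TRAIL for 24 h at 37 °C, 5% CO2. RWPE-1 tested at 20 μM. Cells fixed in 12% TCA for 1 h at 4 °C, stained 1 h with 0.4% SRB, washed in 1% acetic acid, dye dissolved in 10 mM Tris and absorbance read. Three experiments, means ± SD.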"}, "Homo sapiens [17]": {"species_on_record": "Homo sapiens", "assay": "Sensitization of TRAIL-induced apoptosis in human RC-58T/h/SA#4 cells assessed as condensation of chromatin at 20 uM after 24 hrs by Hoechst 33258 staining-based fluorescence microscopy", "assay_type": "functional, cell-based", "summary_of_the_method": "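Cells seeded at 1 × 10^6/well and given 20 μM compound and/or 100 ng/mL TRAIL for 24 h. Cells fixed in 1% glutaraldehyde and stained with 5 μg/mL Hoechst 33258 for 10 min at room temperature. Nuclear fragmentation and chromatin condensation scored by fluorescence microscopy at ×400.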"}, "Homo sapiens [18]": {"species_on_record": "Homo sapiens", "assay": "Sensitization of TRAIL-induced apoptosis in human RC-58T/h/SA#4 cells at 20 uM after 24 hrs by annexin-V/propidium iodide staining-based flow cytometry relative to control", "assay_type": "functional, cell-based", "summary_of_the_method": "(§3)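 RC-58T/h/SA#4 cells seeded at 1 × 10^5 cells/mL in 6-well plates and given 20 μM compound and/or 100 ng/mL TRAIL for 24 h. Cells washed in ice-cold PBS, labelled with annexin V Alexa Fluor 488 for 30 min at 4 °C in the dark, then with PI. Annexin V-positive fraction counted by flow cytometry; three independent experiments, means ± SD, Student's t-test.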"}, "Homo sapiens [19]": {"species_on_record": "Homo sapiens", "assay": "Induction of apoptosis in human RC-58T/h/SA#4 cells at 20 uM after 24 hrs by annexin-V/propidium iodide staining-based flow cytometry relative to control", "assay_type": "functional, cell-based", "summary_of_the_method": "as §3"}, "[20]": {"assay": "Sensitization of TRAIL-induced apoptosis in human RC-58T/h/SA#4 cells assessed as Bax activation at 20 uM after 24 hrs by immunoblotting analysis relative to untreated control", "assay_type": "functional", "summary_of_the_method": "(§4)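 Cells seeded at 5 × 10^4 cells/mL and cultured 24 h, then given 20 μM compound and/or 100 ng/mL TRAIL for 24 h. Whole-cell lysate made in Tris/NaCl/EDTA/NaF/pyrophosphate/PMSF/aprotinin buffer, 30 min on ice, protein measured by BCA. 12% SDS-PAGE at 10 μg/lane, nitrocellulose blot, primary antibodies (caspase-3, -8, -9, Bax, Bcl-2, PARP) overnight at 4 °C, HRP secondary, ECL.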"}, "[21]": {"assay": "Sensitization of TRAIL-induced apoptosis in human RC-58T/h/SA#4 cells assessed as Bcl-2 activation at 20 uM after 24 hrs by immunoblotting analysis relative to untreated control", "assay_type": "functional", "summary_of_the_method": "as §4"}, "[22]": {"assay": "Induction of apoptosis in human RC-58T/h/SA#4 cells assessed as procaspase-8 activation at 20 uM after 24 hrs by immunoblotting analysis relative to untreated control", "assay_type": "functional", "summary_of_the_method": "as §4"}}, "note": "The source made the active and inactive calls. No cut-off for these calls is given here.", "data": [{"smiles": "CC(C)/C=C/C(=O)c1ccoc1", "values": [{"measurement": "Ratio", "setting": "[1]", "value": 1.1}, {"measurement": "Ratio", "setting": "[2]", "value": 0.9}, {"measurement": "Ratio", "setting": "[3]", "value": 1.1}, {"measurement": "Ratio", "setting": "[4]", "value": 1.3}, {"measurement": "Ratio", "setting": "[5]", "value": 1.2}, {"measurement": "Ratio", "setting": "[6]", "value": 1.1}, {"measurement": "Ratio", "setting": "[7]", "value": 1}, {"measurement": "Ratio", "setting": "[8]", "value": 1.3}, {"measurement": "Activity", "setting": "[9]", "value": 14.3, "unit": "%"}, {"measurement": "Ratio", "setting": "[10]", "value": 0.8}, {"measurement": "Activity", "setting": "Homo sapiens [11]", "value": "Dose-dependent effect"}, {"measurement": "Ratio", "setting": "[12]", "value": 1.3}, {"measurement": "Ratio", "setting": "[13]", "value": 1.3}, {"measurement": "Ratio", "setting": "[14]", "value": 1}, {"measurement": "Activity", "setting": "[15]", "value": 2, "unit": "%"}, {"measurement": "Activity", "setting": "[16]", "value": "Toxic"}, {"measurement": "Activity", "setting": "Homo sapiens [17]", "value": "Active"}, {"measurement": "Activity", "setting": "Homo sapiens [18]", "value": "Active"}, {"measurement": "Activity", "setting": "Homo sapiens [19]", "value": "Active"}, {"measurement": "Ratio", "setting": "[20]", "value": 1.8}, {"measurement": "Ratio", "setting": "[21]", "value": 0.5}, {"measurement": "Ratio", "setting": "[22]", "value": 1.2}]}]}
